Data set [1] has as its system MEF. Kind of data set: Induction of apoptosis in Bak/Bax double knockout MEF at 30 uM after 24 hrs by FITC-conjugated annexin V and propidium iodide staining-based FACS analysis. The format is functional. To be noted: Mus musculus. The procedure, abridged:
(§1)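 Next day, compound was added at final 0, 2.5, 5.0, 7.5, 10 and 30 μM. The following day, floating and trypsinized adherent cells were pooled and stained with Annexin V-FITC/PI. Cells negative for both were scored viable by flow cytometry.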
(In general: A flow cytometer gives signals particle by particle.)

The test system of data set [2] is MEF. Kind of data set: Induction of apoptosis in MEF expressing wild type Bcl-2 protein at 30 uM after 24 hrs by FITC-conjugated annexin V and propidium iodide staining-based FACS analysis. The class given is functional, cell-based. The conditions noted are these: Mus musculus. The procedure, abridged:
as §1

Another data set relates to BP3. The data set is described as follows: Induction of apoptosis in human BP3 cells after 1 to 2 days by FITC-conjugated annexin V and propidium iodide staining-based FACS analysis. The class given is functional, cell-based.
Data set [3] relates to MEF. Kind of data set: Induction of apoptosis in Bak/Bax double knockout MEF at […] after 24 hrs by FITC-conjugated annexin V and propidium iodide staining-based FACS analysis. The format is functional, cell-based. The conditions noted are these: Mus musculus. The procedure, abridged:
as §1

In data set [4] the test system is M2182. Kind of data set: Antitumor activity against Mcl-1 overexpressing human M2182 cells xenografted in BALB/c mouse assessed as reduction of tumor size at 25 mg/kg, ip administered 9 times every 2 days. The format is functional, organism-based. Also on record: dose 25 mg/kg. The method, boiled down: (§2)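 Dosing started at visible tumors of ~75 mm3 (~5–6 days): i.p. every 2 days, nine injections in all, in ethanol/Cremophor EL/saline 10:10:80 (500 μL). Vehicle controls were used, with at least five mice per group. Tumors were followed by luciferin (150 mg/kg i.p.) bioluminescence imaging and excised at study end.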
On the technique in general: In xenograft studies the graft and the host belong to different species.

In data set [5] the test system is M2182. The data set is described as follows: Antitumor activity against Mcl-1 overexpressing human M2182 cells xenografted in BALB/c mouse assessed as complete inhibition of tumor growth at 25 mg/kg, ip administered 9 times every 2 days. The arrangement: dose 25 mg/kg. The format is functional, organism-based. The procedure, abridged:
as §2

Data set [6] relates to Mus musculus. Kind of data set: Toxicity in BALB/c mouse xenografted with Mcl-1 overexpressing human M2182 cells at 10 to 25 mg/mg, ip administered 9 times every 2 days. The class given is organism-based. To be noted: in vivo, 48 h. The method, boiled down:
(§3)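 Athymic nude male mice bearing bilateral s.c. M2182-Luc tumors (~75 mm3) received i.p. doses every 2 days, nine injections in all, in ethanol/Cremophor EL/saline 10:10:80 (500 μL). At least five animals per group. Tolerability was judged by signs of toxicity over the course of treatment.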

The test system of data set [7] is M2182. The data set is described as follows: Antitumor activity against Mcl-1 overexpressing human M2182 cells xenografted in BALB/c mouse assessed as reduction of tumor size at 10 mg/kg, ip administered 9 times every 2 days. The class given is functional, organism-based. The arrangement: dose 10 mg/kg. The method, boiled down: as §2
The nature of data set [8]: Chemical stability at 10 mmol/L after 80 days at -20 degC by LC/MS/MS analysis. The format is physicochemical. The conditions noted are these: 1920 h, 10000 µM.
The subject of data set [9] is Mus musculus. Kind of data set: Reduction of Bcl-2 accumulation in human Bcl2 expressing B6 transgenic mouse assessed as induction of spleen shrinkage at 42 mg/kg, ip administered as single dose after 24 hrs. The class given is functional. The arrangement: scale not given: the % may be the effect or the level left. To be noted: route intraperitoneal. The method, boiled down:
(§4)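 Age- and sex-matched B6 transgenic mice (human BCL-2 minigene fused to the IgH locus/enhancer, not yet lymphomatous; two per compound) received a single i.p. dose in 500 μL ethanol/Cremophor EL/saline 10:10:80. Controls received vehicle alone. Mice were killed with Avertin 24 h later and spleens weighed. Shrinkage was expressed as percent reduction versus controls.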

Data set [10] can be described thus: Chemical stability at 10 mmol/L after 80 days at 42 degC by LC/MS/MS analysis. The class given is physicochemical. The conditions noted are these: 1920 h, 10000 µM.
Data set [11] deals with Mus musculus. Kind of data set: Reduction of Bcl-2 accumulation in human Bcl2 expressing B6 transgenic mouse assessed as reduction in spleen weight at 42 mg/kg, ip administered as single dose after 24 hrs. The format is functional. To be noted: route intraperitoneal; for inhibition in vivo at 42 mg/kg: Mus musculus, B6, Spleen, ip, 24 h. The method, boiled down: as §4

A short description of data set [12]: Chemical stability at 10 mmol/L after 80 days at 21 degC by LC/MS/MS analysis. The class given is physicochemical. The conditions noted are these: 1920 h, 10000 µM.
A short description of data set [13]: Chemical stability at 10 mmol/L after 80 days at 37 degC by LC/MS/MS analysis. The class given is physicochemical. To be noted: 1920 h, 10000 µM.
In data set [14] the test system is Mus musculus. The data set is described as follows: Toxicity in BALB/c mouse xenografted with Mcl-1 overexpressing human M2182 cells at 1 to 5 mg/mg, ip administered 9 times every 2 days. The format is organism-based. The conditions noted are these: in vivo, 48 h. The method, boiled down: as §3
A short description of data set [15]: Antitumor activity against Mcl-1 overexpressing human M2182 cells xenografted in BALB/c mouse assessed as inhibition of tumor growth at 3 mg/kg, ip administered 9 times every 2 days. The format is functional. The arrangement: scale not given: the % may be the effect or the level left. The conditions noted are these: route intraperitoneal. The method, boiled down: as §2

The test system of a further data set is Liver microsomes. The data set is described as follows: (§5) Metabolic stability in rat liver microsomes at 4 uM after 40 mins by LC/MS/MS analysis. The class given is ADME, Microsome. To be noted: microsomes, 40 min, 4 µM. The procedure, abridged:
(§6)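 Test compounds were incubated in rat liver microsomal preparations for 40 min, and the fraction of compound remaining or degraded was reported.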
On the technique in general: Liver microsomes are vesicles of endoplasmic reticulum, rich in cytochrome P450 enzymes.

Data set [16] relates to M2182. The data set is described as follows: Antitumor activity against Mcl-1 overexpressing human M2182 cells xenografted in BALB/c mouse assessed as reduction of tumor size at 1 to 5 mg/kg, ip administered 9 times every 2 days. The class given is functional, organism-based. The method, boiled down: as §2
The test system of data set [17] is M2182. The data set is described as follows: Antitumor activity against Mcl-1 overexpressing human M2182 cells xenografted in BALB/c mouse assessed as complete inhibition of tumor growth at 5 mg/kg, ip administered 9 times every 2 days. The arrangement: dose 5 mg/kg. The class given is functional, organism-based. The method, boiled down: as §2
Data set [18] can be described thus: as §5. The class given is ADME, Microsome. The conditions noted are these: liver microsomes, read-out: Stability. The procedure, abridged:
as §6

The next data set deals with Bcl-2-like protein 1 (Homo sapiens, UniProt Q07817). Kind of data set: Displacement of FITC-labeled Bak BH3 peptide from Bcl-XL after 30 mins by fluorescence polarization assay.

The source made the active and inactive calls. The calls are words filed in the database; no cut-off is given here.

Chain of Bcl-2-like protein 1 (Q07817 whole entry): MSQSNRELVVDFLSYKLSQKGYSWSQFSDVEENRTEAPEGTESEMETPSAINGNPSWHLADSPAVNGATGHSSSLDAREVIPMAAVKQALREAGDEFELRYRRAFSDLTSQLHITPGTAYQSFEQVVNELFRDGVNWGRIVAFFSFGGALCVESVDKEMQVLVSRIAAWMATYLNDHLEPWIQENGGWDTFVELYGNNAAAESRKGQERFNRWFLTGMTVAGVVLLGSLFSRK

Consider `Cc1cc2c(C(=O)NC[C@@H](C)c3ccccc3)c(O)c(O)cc2c(O)c1-c1c(C)cc2c(C(=O)NC[C@@H](C)c3ccccc3)c(O)c(O)cc2c1O`, for which the result in the data set with MEF [1] and in the data set with MEF [2] was Active. The Activity result with BP3 is “Dose-dependent effect”.

For the molecule `Cc1cc2c(C(=O)NC[C@H](C)c3ccccc3)c(O)c(O)cc2c(O)c1-c1c(C)cc2c(C(=O)NC[C@H](C)c3ccccc3)c(O)c(O)cc2c1O`, the Activity entry with BP3 is “Dose-dependent effect”.

`Cc1cc2c(C(=O)NCC(C)c3ccccc3)c(O)c(O)cc2c(O)c1-c1c(C)cc2c(C(=O)NCC(C)c3ccccc3)c(O)c(O)cc2c1O` (racemic): the result in the data set on MEF [3], in the data set on M2182 [4] and in the data set on M2182 [5] was Active. Also, the Activity entry in the data set with Mus musculus [6] is reported as “Non-toxic”. The outcome in the data set with M2182 [7] was inactive.

Usually inhibition in vivo stands for the share of the control response that was lost under treatment. In the case of `Cc1cc2c(C(=O)NC[C@H](C)c3ccccc3)c(O)c(O)cc2c(O)c1-c1c(C)cc2c(C(=O)NC[C@H](C)c3ccccc3)c(O)c(O)cc2c1O` (single isomer, unassigned; atropisomer) [listing 1 of 2 here], the Stability entry is given as “Stable” in data set [8]; “Stable” in data set [10]; “Stable” in data set [12]; “Stable” in data set [13]; 41% with Liver microsomes. For the same molecule, the results for the Activity (with Mus musculus [9] (42 mg/kg); in the data set on Mus musculus [14]; in data set [15]) were 65%, “Non-toxic” and 40%, respectively. Besides, the inhibition in vivo at 42 mg/kg with Mus musculus [11] is more than 30%.

As to `Cc1cc2c(C(=O)NC[C@@H](C)c3ccccc3)c(O)c(O)cc2c(O)c1-c1c(C)cc2c(C(=O)NC[C@@H](C)c3ccccc3)c(O)c(O)cc2c1O` (single isomer, unassigned; atropisomer) [listing 1 of 2 here], the Stability result was “Stable” in data set [8]; “Stable” in data set [10]; “Stable” in data set [12]; “Stable” in data set [13]; 42% in the data set on Liver microsomes. For the same molecule, in the data set on Mus musculus [9], the Activity result was “<=40%”. In the data set on Mus musculus [11], the inhibition in vivo at 42 mg/kg was not above 20%.

For `Cc1cc2c(C(=O)NC[C@@H](C)c3ccccc3)c(O)c(O)cc2c(O)c1-c1c(C)cc2c(C(=O)NC[C@@H](C)c3ccccc3)c(O)c(O)cc2c1O` (single isomer, unassigned; atropisomer) [listing 2 of 2 here], the Activity result with BP3 is “Dose-dependent effect”.

In the case of `Cc1cc2c(C(=O)NC[C@H](C)c3ccccc3)c(O)c(O)cc2c(O)c1-c1c(C)cc2c(C(=O)NC[C@H](C)c3ccccc3)c(O)c(O)cc2c1O` (single isomer, unassigned; atropisomer) [listing 2 of 2 here], the outcome in the data set with M2182 [16], in the data set with MEF [2] and with M2182 [17] was Active. Also, the Activity entry in the data set on BP3 is “Dose-dependent effect”.

As for `Cc1cc2c(C(=O)NC[C@H](C)c3ccccc3)c(O)c(O)cc2c(O)c1-c1c(C)cc2c(C(=O)NC[C@H](C)c3ccccc3)c(O)c(O)cc2c1O` [1,1',6,6',7,7'-HEXAHYDROXY-3,3'-DIMETHYL-N5-((R)-2-PHENYLPROPYL)-N5'-((R)-2-PHENYLPROPYL)-2,2'-BINAPHTHYL-5,5'-DICARBOXAMIDE (ATROPISOMERIC MIX)], the Activity result with Mus musculus [9] (42 mg/kg) is on record as “<=40%”; with Mus musculus [6], “Non-toxic”. Further, the “inhibition (INH)” value in the data set on Mus musculus [11] (42 mg/kg) is on record as “<=20%”. Also, in data set [18], the remaining at 40 min, 4 µM worked out at 28%.

`Cc1cc2c(C(=O)NC[C@@H](C)c3ccccc3)c(O)c(O)cc2c(O)c1-c1c(C)cc2c(C(=O)NC[C@@H](C)c3ccccc3)c(O)c(O)cc2c1O` [(S)-1',6,6',7,7'-HEXAHYDROXY-3,3'-DIMETHYL-N5-((S)-2-PHENYLPROPYL)-N5'-((S)-2-PHENYLPROPYL)-2,2'-BINAPHTHYL-5,5'-DICARBOXAMIDE (ATROPISOMERIC MIX)]: in data set [18], the remaining at 40 min, 4 µM came out at 41%.

As a reminder, the IC50 is the concentration that gives 50% inhibition. Regarding `Cc1cc2c(C(C)C)c(O)c(O)c(C=O)c2c(O)c1-c1c(C)cc2c(C(C)C)c(O)c(O)c(C=O)c2c1O` [GOSSYPOL], the IC50 on Bcl-2-like protein 1 came to 540 nM.
